Numbered stars: 1 amine (or outer) side, 2 acyl side, 3 side chain; on linkers, the order of the positions; unused ones are H or OH. Square brackets hold non-standard residues; d marks the D form. Peptide text beside a SMILES is read from it. * marks the point of attachment. X2 = O=C(c1ccc(N[*:1])cc1-c1cccc2ccccc12)[*:2]; X1 = O=C(c1ccc(N[*:1])c(-c2ccccc2)c1)[*:2]; X3 = O=C(c1ccc(N[*:1])cc1-c1ccccc1)[*:2]; X4 = Cc1cc(C(=O)[*:2])ccc1N[*:1]; NHBn = c1ccc(CN*)cc1
Target: RAC-alpha serine/threonine-protein kinase (Homo sapiens, UniProt P31749)
Assay: Inhibition of Akt1 by fluorescence polarization assay
Summary of the method: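 Substrate 100 nM 5FAM-labelled GSK3-derived peptide, ATP 5 μM, inhibitor added from DMSO stock. Incubated 1 h at room temperature, then quenched with IMAP binding solution. Phosphorylation read by fluorescence polarization; IC50 determined.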

RAC-alpha serine/threonine-protein kinase, sequence (P31749 whole entry): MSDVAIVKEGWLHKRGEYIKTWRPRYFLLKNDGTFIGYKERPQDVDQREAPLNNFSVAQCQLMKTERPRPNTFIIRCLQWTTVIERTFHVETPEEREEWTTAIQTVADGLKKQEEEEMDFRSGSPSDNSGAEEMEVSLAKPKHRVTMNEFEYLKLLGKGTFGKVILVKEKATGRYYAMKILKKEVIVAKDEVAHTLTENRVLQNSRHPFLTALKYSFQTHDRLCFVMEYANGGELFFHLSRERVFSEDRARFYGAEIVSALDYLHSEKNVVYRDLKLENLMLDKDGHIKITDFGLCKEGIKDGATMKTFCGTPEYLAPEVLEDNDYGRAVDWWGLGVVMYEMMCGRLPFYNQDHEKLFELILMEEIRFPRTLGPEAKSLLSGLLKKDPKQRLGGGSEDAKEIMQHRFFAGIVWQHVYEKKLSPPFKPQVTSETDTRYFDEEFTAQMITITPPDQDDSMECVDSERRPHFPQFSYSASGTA

| Structure (SMILES) | IC50 |
| --- | --- |
| N=C(N)NCCNc1ccc(C(=O)Nc2ccc(N(Cc3ccccc3)Cc3ccccc3)cc2)cc1-c1ccc(-c2ccccc2)cc1 | 83 µM |
| CC(=O)N[C@@H](CCCNC(=N)N)C(=O)Nc1ccc(C(=O)N[C@H](C(=O)N[C@@H](Cc2ccccc2)C(=O)NCc2ccccc2)C(C)C)cc1-c1ccccc1 | 288 µM |
| N=C(N)NCCNc1ccc(C(=O)Nc2ccc(N(Cc3ccc4ccccc4c3)Cc3ccc4ccccc4c3)cc2)cc1-c1ccccc1 | 23 µM |
| N=C(N)NCCNc1ccc(C(=O)Nc2ccc(N(Cc3ccccc3)Cc3ccccc3)cc2)cc1-c1ccccc1 | 84 µM |
| CC(=O)NCC(=O)N[C@@H](CCCNC(=N)N)C(=O)N1CCC[C@H]1C(=O)N[C@@H](CCCNC(=N)N)C(=O)Nc1ccc(C(=O)N[C@H](C(=O)N[C@@H](Cc2ccccc2)C(=O)NCc2ccccc2)C(C)C)cc1-c1ccccc1 (Ac-GRPR[X1]VF-NHBn) | > 500 µM |
| CC(=O)N[C@@H](CCCNC(=N)N)C(=O)Nc1ccc(C(=O)Nc2ccc3c(c2)c(=O)n(Cc2ccccc2)c(=O)n3Cc2ccccc2)cc1 | 232 µM |
| N=C(N)NCCNc1ccc(C(=O)Nc2ccc(N(Cc3ccccc3)Cc3ccccc3)cc2)cc1 | 96 µM |
| CC(=O)N[C@@H](CCCNC(=N)N)C(=O)Nc1ccc(C(=O)Nc2ccc3c(=O)n(Cc4ccccc4)c(=O)n(Cc4ccccc4)c3c2)cc1 | 112 µM |
| N=C(N)NCCNc1ccc(C(=O)Nc2ccc(N(Cc3cccc4ccccc34)Cc3cccc4ccccc34)cc2)cc1-c1ccccc1 | 43 µM |
| CC(=O)NCC(=O)N[C@@H](CCCNC(=N)N)C(=O)N1CCC[C@H]1C(=O)N[C@@H](CCCNC(=N)N)C(=O)Nc1ccc(C(=O)N[C@H](C(=O)N[C@@H](Cc2ccccc2)C(=O)NCc2ccccc2)C(C)C)c(-c2cccc3ccccc23)c1 (Ac-GRPR[X2]VF-NHBn) | 78 µM |
| CC(=O)N[C@@H](CCCNC(=N)N)C(=O)Nc1ccc(C(=O)N[C@H](C(=O)N[C@@H](Cc2ccccc2)C(=O)NCc2ccccc2)C(C)C)c(-c2ccccc2)c1 | 173 µM |
| N=C(N)NCCNc1ccc(C(=O)Nc2ccc(N(Cc3ccc(-c4ccccc4)cc3)Cc3ccc(-c4ccccc4)cc3)cc2)cc1-c1ccccc1 | 84 µM |
| CC(=O)NCC(=O)N[C@@H](CCCNC(=N)N)C(=O)N1CCC[C@H]1C(=O)N[C@@H](CCCNC(=N)N)C(=O)Nc1ccc(C(=O)N[C@H](C(=O)N[C@@H](Cc2ccccc2)C(=O)NCc2ccccc2)C(C)C)c(-c2ccccc2)c1 (Ac-GRPR[X3]VF-NHBn) | 16 µM |
| Cc1cccc(CN(Cc2cccc(C)c2)c2ccc(NC(=O)c3ccc(NCCNC(=N)N)c(-c4ccccc4)c3)cc2)c1 | 152 µM |
| CC(=O)NCC(=O)N[C@@H](CCCNC(=N)N)C(=O)N1CCC[C@H]1C(=O)N[C@@H](CCCNC(=N)N)C(=O)Nc1ccc(C(=O)N[C@H](C(=O)N[C@@H](Cc2ccccc2)C(=O)NCc2ccccc2)C(C)C)cc1C (Ac-GRPR[X4]VF-NHBn) | 50 µM |

More lines, now with the values ahead:

| IC50 | Structure (SMILES) |
| --- | --- |
| 253 µM | CC(=O)Nc1ccc(-c2cc(C(=O)Nc3ccc(N(Cc4ccccc4)Cc4ccccc4)cc3)ccc2NCCNC(=N)N)cc1 |
| 28 µM | CC(C)c1ccc(CN(Cc2ccc(C(C)C)cc2)c2ccc(NC(=O)c3ccc(NCCNC(=N)N)c(-c4ccccc4)c3)cc2)cc1 |
| 12 µM | N#Cc1ccc(CN(Cc2ccc(C#N)cc2)c2ccc(NC(=O)c3ccc(NC(=O)CNC(=N)N)c(-c4ccc5ccccc5c4)c3)cc2)cc1 |
| 52 µM | CC(C)c1ccc(-c2cc(C(=O)Nc3ccc(N(Cc4ccccc4)Cc4ccccc4)cc3)ccc2NCCNC(=N)N)cc1 |
| 215 µM | Cc1ccc(CN(Cc2ccc(C)cc2)c2ccc(NC(=O)c3ccc(NCCNC(=N)N)c(-c4ccccc4)c3)cc2)cc1 |
| 158 µM | COC(=O)c1ccc(-c2cc(C(=O)Nc3ccc(N(Cc4ccccc4)Cc4ccccc4)cc3)ccc2NCCNC(=N)N)cc1 |
| 32 µM | N#Cc1ccc(CN(Cc2ccc(C#N)cc2)c2ccc3[nH]c(-c4ccc(NC(=O)CN=C(N)N)cc4)cc3c2)cc1 |
| 55 µM | N=C(N)NCCNc1ccc(C(=O)Nc2ccc(N(Cc3ccc(F)cc3)Cc3ccc(F)cc3)cc2)cc1-c1ccccc1 |
| 38 µM | CC(C)c1ccc(CN(Cc2ccc(C(C)C)cc2)c2ccc(NC(=O)c3ccc(NCCNC(=N)N)c(-c4ccc5ccccc5c4)c3)cc2)cc1 |
| 17 µM | N#Cc1ccc(CN(Cc2ccc(C#N)cc2)c2ccc(NC(=O)c3ccc(NCCNC(=N)N)c(-c4ccc5ccccc5c4)c3)cc2)cc1 |
| 19 µM | N#Cc1ccc(CN(Cc2ccc(C#N)cc2)c2ccc(NC(=O)c3ccc(NCCNC(=N)N)c(-c4ccccc4)c3)cc2)cc1 |
| 17 µM | CC(C)c1ccc(CN(Cc2ccc(C(C)C)cc2)c2ccc(NC(=O)c3ccc(NC(=O)CNC(=N)N)c(-c4ccc5ccccc5c4)c3)cc2)cc1 |
| 44 µM | N=C(N)NCCNc1ccc(C(=O)Nc2ccc(N(Cc3ccccc3)Cc3ccccc3)cc2)cc1-c1ccc2ccccc2c1 |
| 126 µM | NC(N)=NCC(=O)Nc1ccc(-c2cc3cc(N(Cc4ccccc4)Cc4ccccc4)ccc3[nH]2)cc1 |
| 78 µM | N#Cc1ccc(-c2cc(C(=O)Nc3ccc(N(Cc4ccccc4)Cc4ccccc4)cc3)ccc2NCCNC(=N)N)cc1 |

From ChEMBL document CHEMBL1152730, “Non-peptidic substrate-mimetic inhibitors of Akt as potential anti-cancer agents” (Bioorg Med Chem, 2009)
